Laboratory results from PMC8317130 (Journal of medicinal chemistry, 2020).
Values after ≈ are worked out from the molar mass of the structure shown. “Also recorded” adds a separate entry of the source. Read-outs that look alike come from different tables or passages of the source.

Legend:
Aqueous solubility = assay type: physicochemical; conditions: for solubility at 24 h: PBS buffer, pH 7.4
E. faecium ATCC 700221 = test: Time-kill assay; assay type: cell-based; conditions: 5× MIC, 24 hours, 37 °C
Caco-2 [1] = test: Bi-directional Caco-2 permeability; assay type: in vitro ADME, human
Summary of the method: (§1)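 Bidirectional (A→B and B→A) transport across Caco-2 monolayers, run by a contract lab. Donor/receiver pH 6.5/7.4. Concentrations measured as chromatographic peak areas. Papp (10^-6 cm/s) derived from end-point receiver concentration, incubation time, monolayer area and mid-point donor concentration. Recovery (%) = donor plus receiver amounts at end, relative to donor amount at time zero.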

[2] = Bi-directional Caco-2 permeability; assay type: in vitro ADME, human; conditions: human, Caco-2
Summary of the method: as §1

Caco-2 [3] = conditions: cited from earlier work
plasma protein = conditions: cited from earlier work
VRE strains = test: MIC in ambient air versus 5% CO2 on representative enterococcal strains; assay type: cell-based, Enterococcus; conditions: five representative enterococcal strains
Summary of the method: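 CLSI broth microdilution. Enterococci grown overnight on trypticase soy agar at 37 °C, adjusted to 0.5 McFarland, then diluted in TSB to about 5 × 10^5 CFU/mL. Compounds from 10 mg/mL DMSO stocks serially diluted.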

E. faecium HM-965 = test: MIC, broth microdilution; assay type: cell-based
Summary of the method: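 MIC by CLSI broth microdilution against E. faecium HM-965. Cells grown overnight on trypticase soy agar at 37 °C, set to 0.5 McFarland, and diluted in TSB to about 5 × 10^5 CFU/mL. Compounds from 10 mg/mL DMSO stocks serially diluted in plates.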

panel of VRE isolates = test: MIC50/MIC90 over panel of eleven VRE clinical isolates; assay type: cell-based, E. faecium, E. faecalis; conditions: Enterococcus
[4] = In vivo pharmacokinetics, oral gavage; design: species or system mice; conditions: male, ICR, mouse, plasma, 10 mg/kg

Compound: NS(=O)(=O)c1nnc(NC(=O)CN2CCOCC2)s1 [Compound 26, 2-(Morpholin-1-yl)-N-(5-sulfamoyl-1,3,4-thiadiazol-2-yl)acetamide]
- maximum solubility relative to MIC against E. faecium HM-965 (Aqueous solubility): approximately 40 fold
- solubility at 24 h (Aqueous solubility): 39 µg/mL (≈ 127 µM)
- bacteriostatic or bactericidal activity (E. faecium ATCC 700221): bacteriostatic
- concentration of molecule in the receiver chambers (Caco-2 [1]; Caco-2 permeability assay): below the limit of detection
- recovery [2]: 83%

Compound: CC(=O)Nc1nnc(S(N)(=O)=O)s1 [AZM, N-(5-sulfamoyl-1,3,4-thiadiazol-2-yl)acetamide]
- Papp A → B (Caco-2 [3]; Caco-2, pH 6): 0.19^f 10^−6 cm/sec
- Papp B → A (Caco-2 [3]; Caco-2, pH 6): 0.77^f 10^−6 cm/sec
- apparent permeability coefficient, Papp, low-permeable drug class (Caco-2 [3]; Caco-2): < 5e+12 ×10⁻⁶ cm/s
- net transport (A➔B) with P-gp inhibitors (Caco-2 [3]; Caco-2): up to 1.92
- net transport (A➔B) (Caco-2 [3]): 0.24
- plasma protein binding (plasma protein): over 90%
- activity against VRE strains in presence of 5% CO2 (VRE strains): inactive
- bacteriostatic or bactericidal activity (E. faecium ATCC 700221): bacteriostatic

Compound: CC(=O)NC[C@H]1CN(c2ccc(N3CCOCC3)c(F)c2)C(=O)O1 [linezolid, reference compound]
- bacteriostatic or bactericidal activity (E. faecium ATCC 700221): bacteriostatic

Compound: CC(=O)Nc1ccc(S(N)(=O)=O)cc1 [Compound 35, N-(4-sulfamoylphenyl)acetamide]
- anti-VRE activity (in words) (E. faecium HM-965): complete loss of activity

Compound: CC(=O)Nc1nnc(S(C)(=O)=O)s1 [Compound 33, N-(5-(Methylsulfonyl)-1,3,4-thiadiazol-2-yl)acetamide]
- anti-VRE activity (in words) (E. faecium HM-965): abolished the anti-VRE activity; also recorded: inactive against VRE strains; also recorded: complete loss of activity

Compound: CC(=O)Nc1ncc(S(N)(=O)=O)s1 [Compound 34, N-(5-sulfamoylthiazol-2-yl)acetamide]
- anti-VRE activity (in words) (E. faecium HM-965): abrogated activity against VRE; also recorded: complete loss of anti-VRE activity

Compound: NS(=O)(=O)c1nnc(NC(=O)CC2CCCCC2)s1 [Compound 20, 2-Cyclohexyl-N-(5-sulfamoyl-1,3,4-thiadiazol-2-yl)acetamide]
- activity against VRE strains in presence of 5% CO2 (VRE strains): inactive

Compound: NS(=O)(=O)c1nnc(NCC2CCCCC2)s1 [Compound 30, 5-((cyclohexylmethyl)amino)-1,3,4-thiadiazole-2-sulfonamide]
- anti-VRE activity (in words) (E. faecium HM-965): inactive against VRE

Compound: CN[C@H](CC(C)C)C(=O)N[C@H]1C(=O)N[C@@H](CC(N)=O)C(=O)N[C@H]2C(=O)N[C@H]3C(=O)N[C@H](C(=O)N[C@H](C(=O)O)c4cc(O)cc(O)c4-c4cc3ccc4O)[C@H](O)c3ccc(c(Cl)c3)Oc3cc2cc(c3O[C@@H]2O[C@H](CO)[C@@H](O)[C@H](O)[C@H]2O[C@H]2C[C@](C)(N)[C@H](O)[C@H](C)O2)Oc2ccc(cc2Cl)[C@H]1O [vancomycin, reference compound]
- MIC90 (panel of VRE isolates): > 64 µg/mL

Compound: NS(=O)(=O)c1nnc(NC(=O)CCC2CCCCC2)s1 [Compound 22, 3-Cyclohexyl-N-(5-sulfamoyl-1,3,4-thiadiazol-2-yl)propanamide]
- MIC90 (panel of VRE isolates; read-out: MIC90 converted to molar cellular potency): 0.0942 µM
- concentration at 1440 min [4]: 0 ng/mL
- maximum solubility relative to MIC against E. faecium HM-965 (Aqueous solubility): approximately 1500 fold
- solubility at 24 h (Aqueous solubility): 10.4 µg/mL (≈ 32.7 µM)
- bacteriostatic or bactericidal activity (E. faecium ATCC 700221): bacteriostatic
- net transport (A➔B) (Caco-2 [1]; Caco-2, pH 6.5/7.4): 0.46
